Experimental data reported in the EternaBench riboswitch data.

System: MS2 coat protein
Test: apparent Kd, MS2 coat protein; higher = weaker binding; RNA-MaP array; tryptophan 2.4 mM where present
Summary of the method: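 The apparent Kd is reported as the median of filtered per-cluster binding-curve fits. To get these curves, designs transcribed by stalled E. coli RNA polymerase on Illumina sequencing-chip clusters were titrated with SNAP-549-labelled MS2 coat protein from 0.7 or 1.5 nM, doubling to 3 µM. Titrations were run without and then with constant ligand in 100 mM Tris-HCl pH 7.5, 80 mM KCl, 4 mM MgCl2, BSA, DTT, yeast tRNA and Tween-20, and green signal was normalised to red-channel RNA signal and control-cluster median Fmax.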

[1] = designed as: ON switch for tryptophan, no ligand
[2] = ligand present: tryptophan, designed as: ON switch for tryptophan
[3] = designed as: OFF switch for tryptophan, no ligand
[4] = ligand present: tryptophan, designed as: OFF switch for tryptophan

Sequence	apparent Kd [1] [µM]	apparent Kd [2] [µM]	apparent Kd [3] [µM]	apparent Kd [4] [µM]
UCGAAUGCGGCGGCCGCCACUCGCGGAUAACGAUAGCUUAACAUGAGGAUCACCCAUGUGUCAUGGAGGACCGGGCCCAUACCGU	0.0227	0.0211	–	–
UCGUUUUAGUCGGCCGCCACUGAACUCAUGUUCAACAUGAGGAUCACCCAUGUACCUUAUUUUAACAGGACCGGGACGUAAUAGA	–	–	0.123	0.0975
UCUUUUUUCUUUUCUUCUUUCGGUUCUUUUCGAGGACCGGUACGGCCGCCACUCGAAACAUGAGGAUCACCCAUGUUUUGGUUUU	–	–	0.0119	0.0175
UGAUACCAGUCGGCCGCCACUAUGCUAGAUACUAGCAAUAAAGGGCGACAUGAGGAUCACCCAUGUAGGACCGGGACUGGUAUCU	–	–	0.0112	0.0148
UGCAUGAGGAUCGCCCGUGUCGAGCCGGUGCGAGGACCGGUACGGCCGCCACUCGAGACAUGAGGAUCACCCAUGUUGUGCGUGA	–	–	0.0565	0.0914
UGCUAGUGAUCGGCCGCCACUGGCACCUUGAGGAUCCUGCUAAAGUACAUGAGGAUCACCCAUGUCAGGACCGGGAUCAUCAGUG	–	–	0.0104	0.0105
UGUCGGCGAAAGUUGGCGUGUCUUGCUGGUCGAGGACCGGUACGGCCGCCACUCGAUCCUUCGCACAUGAGGAUCACCCAUGUUG	0.0255	0.0285	–	–
UUAUAAGUACCGGUCCUCAGAUCCUCAUGACGAGGACCGGUACGGCCGCCACUCGAAACAUGAGGAUCACCCAUGUAAUAAUACC	–	–	0.0375	0.0291
UUUAAAUAGACGGCCGCCACUGGAAUUAAUACAUGAGGAUCACCCAUGUAGAGAGAAUAAUAAUACAGGACCGGGUCUUCAUGAA	0.0314	0.0125	–	–
